Consider one molecule from ChEMBL document CHEMBL1154284, “Antioxidant effects of xanthohumol and functional impact on hepatic ischemia-reperfusion injury” (J Nat Prod, 2009).

Active and inactive are the calls of the source. No cut-off for these calls is given here.

For data set [1], the target named is T1, Caspase-3 (Rattus norvegicus) (UniProt P55213).
T1 sequence (whole entry): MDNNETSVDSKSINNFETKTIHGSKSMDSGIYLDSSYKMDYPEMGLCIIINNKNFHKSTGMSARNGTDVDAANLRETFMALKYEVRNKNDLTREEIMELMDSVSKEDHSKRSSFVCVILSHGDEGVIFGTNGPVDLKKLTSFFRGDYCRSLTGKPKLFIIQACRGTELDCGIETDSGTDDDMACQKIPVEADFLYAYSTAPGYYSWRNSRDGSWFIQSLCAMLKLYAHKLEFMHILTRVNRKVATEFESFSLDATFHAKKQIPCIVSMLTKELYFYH
As to the kind of experiment: Induction of caspase 3 in Sprague-Dawley rat ischemic-reperfused hepatic tissue assessed as generation of free fluorescent 7-amino-4-trifluoro-methylcoumarin at 2.26 mM treated before ischemic period. In outline:
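Isolated perfused rat livers (2.26 mM or solvent into portal vein, 6 h 4 °C cold ischemia, 150 min reperfusion). Tissue extracts incubated with Ac-DEVD-AFC; AFC fluorescence ex 385/em 505 nm; untreated livers set as 1; mean ± SEM, n = 3.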

The target of data set [2] is RAC-alpha serine/threonine-protein kinase (Rattus norvegicus) (UniProt P47196). Nature of the data set: Inhibition of AKt phosphorylation in Sprague-Dawley rat ischemic reperfusion treated hepatic tissue at 2.26 mM before ischemic period by Western blot analysis. In outline:
(§1)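 Rat livers given 2.26 mM or solvent via portal vein before 6 h cold ischemia and 150 min reperfusion. Western blot with antibodies to Bcl-xl or phospho-Akt (Ser-473, Thr-308), overnight at 4 °C, HRP secondary; β-actin loading control; densitometry; untreated livers as control; n = 3.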
For orientation: A western blot detects proteins with antibodies after separation by electrophoresis.

For data set [3], the species on record is Rattus norvegicus. Nature of the data set: Inhibition of ischemia-reperfusion-induced NF-kappaB binding activity in Sprague-Dawley rat liver at 2.26 mM treated prior to ischemic reperfusion by EMSA. Background: A gel shift assay detects complexes by their altered migration in electrophoresis.
The test system of data set [4] is Liver. As to the kind of experiment: Effect on ischemic and reperfusion-induced injury in Sprague-Dawley rat hepatic tissue at 2.26 mM before ischemic period assessed as AST level. The format is functional, tissue-based. Conditions: Sprague-Dawely. In outline:
(§2)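 Male Sprague–Dawley rats (200–240 g) livers perfused with Krebs–Henseleit buffer pH 7.4, 37 °C; 2.26 mM compound or solvent injected via portal vein before 6 h cold ischemia at 4 °C; reperfused 150 min at 37 °C. Perfusate ALT, AST, LDH measured over time on clinical analyzer at 37 °C; mean ± SEM, n = 3.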

Data set [5] concerns the target Bcl-2-like protein 1 (Rattus norvegicus) (UniProt P53563). As to the kind of experiment: Reduction of Bcl-xl level in Sprague-Dawley rat ischemic-reperfused hepatic tissue at 2.26 mM treated before ischemic period by Western blot analysis. The format is functional. An outline of the steps:
as §1

In data set [6] the test system is HEK293. As to the kind of experiment: Antioxidant activity in human HEK293 cells loaded with dihyfrofluresceindiacetate at 1 mM. The format is functional. An outline of the steps: (§3)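 HEK 293 cells grown to 85–90% confluency, pretreated 2 h with compound (40 μM) or NAC (1 mM); 20 μM dihydrofluorescein diacetate loaded during final 30 min at 37 °C in dark; washed, then 1 mM H2O2 for 20 min. Fluorescence ex 485/em 535 nm versus corresponding controls; mean ± SEM, n = 4.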

For data set [7], the system named is Liver. As to the kind of experiment: Inhibition of ischemic and reperfusion-induced of GSH activity in Sprague-Dawley rat hepatic tissue at 26.6 mM before ischemic period by DTNB reduction assay. The class given is functional, tissue-based. The following applies: 2.26 mM, in the assay text read “2.26 mM” for “26.6 mM”. An outline of the steps:
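Total glutathione in liver homogenate from perfused rat livers after cold ischemia/reperfusion, measured colorimetrically via DTNB reduction at 405 nm; normalized to Bradford protein; percent of untreated controls.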

Data set [8] in a line: Antioxidant activity assessed as superoxide radical anion scavenging activity after 100 secs by xanthine/xanthine oxidase method. The format is functional. An outline of the steps:
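Cell-free chemiluminescence: 1 mM xanthine with test solution (5–80 μM), reaction started by injecting 1 mM luminol and 0.5 U/mL xanthine oxidase (stock concentrations). Light read for 100 s at 37 °C; output as RLU or area under the curve, relative to solvent control (100%); n = 9.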

Data set [9] relates to HEK293. As to the kind of experiment: Cytotoxicity against human HEK293 cells upto 10 to 300 uM after 3 hrs by MTT assay. The class given is cell-based. The following applies: hek293, 3 h. In outline:
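HEK 293 cells near 85–90% confluency exposed 3 h to 10–300 μM; MTT added, 1 h at 37 °C; formazan dissolved in DMSO and absorbance read at 550 nm.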
A general note: Tetrazolium assays rely on reduction of a dye to a coloured formazan, in cell work by metabolically active cells.

A short description of data set [10]: Inhibition of TNF-alpha-induced NF-kappaB activation expressed in human HEK293 cells preincubated for 2 hrs before TNFalpha challenge by leuciferase reporter gene assay. The format is cell-based. In outline: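 HEK 293 cells transiently transfected (Ca2+-phosphate) with NF-κB-driven firefly luciferase plasmid, replated 1×10^5 cells/well, grown 16 h; preincubated 2 h with 5–60 μM, then 1 ng/mL TNF-α for 6 h; PDTC 50 μM positive control. Lysate luciferase read; solvent-treated = 100%; mean ± SEM, n = 3.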

Data set [11] relates to Liver. As to the kind of experiment: Effect on ischemic and reperfusion-induced injury in Sprague-Dawley rat hepatic tissue at 2.26 mM before ischemic period assessed as ALT level. The format is functional, tissue-based. Conditions: Sprague-Dawely. An outline of the steps:
as §2

The test system of data set [12] is Liver. As to the kind of experiment: Inhibition of ischemic and reperfusion-induced oxidative stress in Sprague-Dawley rat hepatic tissue at 26.6 mM before ischemic period assessed as decrease in 8-isoprostane level. The class given is functional, tissue-based. Conditions: 2.26 mM, in the assay text read “2.26 mM” for “26.6 mM”. An outline of the steps:
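Liver homogenates from perfused rat livers after cold ischemia/reperfusion; 8-isoprostane by competitive EIA with acetylcholinesterase conjugate, absorbance 412 nm; percent of untreated controls.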

In data set [13] the test system is Liver. As to the kind of experiment: Inhibition of ischemic and reperfusion-induced SOD activity in Sprague-Dawley rat hepatic tissue at 26.6 mM before ischemic period by pyragallol method. Conditions: 2.26 mM, in the assay text read “2.26 mM” for “26.6 mM”. The class given is functional, tissue-based. In outline: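 Perfused rat livers (portal-vein pretreatment before 6 h cold ischemia, 150 min reperfusion). Tissue SOD activity by pyrogallol autoxidation method (one unit inhibits autoxidation 50%), normalized to Bradford protein, expressed as percent of untreated controls; mean ± SEM, n = 3.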

The test system of data set [14] is Liver. Nature of the data set: Effect on ischemic and reperfusion-induced injury in Sprague-Dawley rat hepatic tissue at 2.26 mM before ischemic period assessed as LDH level. The format is functional, tissue-based. The following applies: Sprague-Dawely. In outline: as §2
For data set [15], the system named is HEK293. As to the kind of experiment: Antioxidant activity in human HEK293 cells loaded with dihyfrofluresceindiacetate at 40 uM. The format is functional. An outline of the steps: as §3

Bcl-2-like protein 1 (Rattus norvegicus), sequence (P53563 whole entry, the tested form may be a part): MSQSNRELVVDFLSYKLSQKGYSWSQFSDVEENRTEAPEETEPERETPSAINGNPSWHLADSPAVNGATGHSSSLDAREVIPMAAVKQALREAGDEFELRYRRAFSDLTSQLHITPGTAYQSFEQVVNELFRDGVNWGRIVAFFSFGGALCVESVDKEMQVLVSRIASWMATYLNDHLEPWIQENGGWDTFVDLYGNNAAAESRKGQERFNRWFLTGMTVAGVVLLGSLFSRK
RAC-alpha serine/threonine-protein kinase (Rattus norvegicus), sequence (P47196 whole entry, the tested form may be a part): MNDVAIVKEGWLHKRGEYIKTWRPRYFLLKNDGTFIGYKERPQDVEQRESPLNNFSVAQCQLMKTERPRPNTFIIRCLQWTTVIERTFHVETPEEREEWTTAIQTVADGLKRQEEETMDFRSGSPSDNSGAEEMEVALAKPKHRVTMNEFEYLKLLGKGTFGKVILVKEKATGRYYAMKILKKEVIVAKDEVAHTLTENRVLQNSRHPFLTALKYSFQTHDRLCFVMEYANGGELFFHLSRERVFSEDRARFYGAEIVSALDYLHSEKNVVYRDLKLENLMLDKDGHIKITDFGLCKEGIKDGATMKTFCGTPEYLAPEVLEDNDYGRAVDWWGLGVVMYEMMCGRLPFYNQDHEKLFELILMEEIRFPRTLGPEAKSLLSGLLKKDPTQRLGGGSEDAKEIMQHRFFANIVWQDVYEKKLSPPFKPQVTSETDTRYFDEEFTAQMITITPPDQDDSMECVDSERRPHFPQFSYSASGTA

On to `COc1cc(O)c(CC=C(C)C)c(O)c1C(=O)/C=C/c1ccc(O)cc1` [XANTHOHUMOL], for which the result in data set [1] and in data set [5] was Active. Moreover, the inhibition entry in data set [2], in [3], in data set [7], in [12] and in [13] was “Active” throughout. Moreover, the result in data set [4], in data set [11] and in data set [14] was inactive. For the same molecule, the Activity in [6] is 46.2%; in data set [9] it was “Non-toxic”; in data set [15], 71.9%. The IC50 in data set [8] is 15 µM; in data set [10] it was 35 µM.

One may read the IC50 as the concentration at which inhibition is half-maximal.
